High-throughput results deposited in PubChem BioAssay by several laboratories.
An excerpt weighted towards active compounds, which were near 4.3% of everything screened.
MC4R barr agon = activates human MC4R beta-arrestin recruitment | U2OS MC4R beta-arrestin complementation, luminescence; percent of melanotan II response, DMSO zero | activation, % at 8.9 µM | 360,000 compounds, 0.98% hits | AID 540308 | P32245;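 active = activation above a per-plate cutoff, the mean activation of sample wells on that plate plus 3 SD, cut at about 8% in these data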
Target sequence (P32245 whole entry, looked up): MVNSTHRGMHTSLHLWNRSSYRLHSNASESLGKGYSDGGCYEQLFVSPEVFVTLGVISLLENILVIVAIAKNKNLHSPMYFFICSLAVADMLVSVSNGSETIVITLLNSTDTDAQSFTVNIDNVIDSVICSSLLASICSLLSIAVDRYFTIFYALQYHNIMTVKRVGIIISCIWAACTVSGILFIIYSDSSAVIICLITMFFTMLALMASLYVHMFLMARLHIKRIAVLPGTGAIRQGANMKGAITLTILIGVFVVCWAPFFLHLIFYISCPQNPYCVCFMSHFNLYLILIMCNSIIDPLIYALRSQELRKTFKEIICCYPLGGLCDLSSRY
MC4R antag cAMP = antagonists of human melanocortin 4 receptor (MC4R); 360,000 compounds, 0.48% hits; inhibition, % at 6.5 µM; P32245; MC4R-expressing cells, MTII-stimulated cAMP, LANCE TR-FRET; AID 540295;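 active = inhibition above its plate's cutoff, the mean of tested wells on that plate plus 3 SD, cut at about 29% in these data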
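Material: human MC4R-expressing U2OS cells. Probe or stimulus: Melanotan II challenge. Dosing: 6.5 µM single dose. Times: 30-min compound, 1-h challenge, 1-h detection, room temperature. Technique: TR-FRET with Eu-cAMP and labeled anti-cAMP, 671 nm. Replication: singlicate.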
TAAR1 ag = agonists of human TAAR1; Q96RJ0; CHO RD-HGA16 TAAR1, Fluo-8 calcium fluorescence; vehicle wells 0%, saturating PEA agonist 100%; activation, % at 3 µM; 360,000 compounds, 0.99% hits;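 active = activation above the mean activation of all test compounds in the run plus 3 SD, cut at about 38% in these data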
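Repeats: no replicates (n 1) | Material: CHO-derived RD-HGA16 cells with stable Gα16 and human TAAR1 | Technique: Kinetic Fluo-8 calcium fluorescence | Schedule: 17-24 h seeding, 75 min 37 °C dye, 30 min RT | Evaluation: % activation from peak over basal fluorescence ratio, DMSO-to-PEA scaled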
m5-HT2A agonist = activates the mouse 5-HT2A serotonin receptor | P35363 | CHO-K1 mHTR2A beta-arrestin complementation, luminescence; percent of 30 µM serotonin response | activation, % at 7.6 µM | 360,000 compounds, 0.66% hits | AID 624169;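 active = activation above a run cutoff, the mean activation of all tested compounds plus 3 SD, cut at about 14% in these data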
Beta2AR agonist = agonists of human beta-2 adrenergic receptor inducing internalization; Am2.2-beta2AR cells, FAP receptor internalization, flow cytometry; AID 504454; 340,000 compounds, 0.43% hits; P07550; response, % (concentration not given with the values);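 active = response above a set limit, near 3 SD of response in nonfluorescent compounds, cut at about 42% in these data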
Target sequence (P07550 whole entry, looked up): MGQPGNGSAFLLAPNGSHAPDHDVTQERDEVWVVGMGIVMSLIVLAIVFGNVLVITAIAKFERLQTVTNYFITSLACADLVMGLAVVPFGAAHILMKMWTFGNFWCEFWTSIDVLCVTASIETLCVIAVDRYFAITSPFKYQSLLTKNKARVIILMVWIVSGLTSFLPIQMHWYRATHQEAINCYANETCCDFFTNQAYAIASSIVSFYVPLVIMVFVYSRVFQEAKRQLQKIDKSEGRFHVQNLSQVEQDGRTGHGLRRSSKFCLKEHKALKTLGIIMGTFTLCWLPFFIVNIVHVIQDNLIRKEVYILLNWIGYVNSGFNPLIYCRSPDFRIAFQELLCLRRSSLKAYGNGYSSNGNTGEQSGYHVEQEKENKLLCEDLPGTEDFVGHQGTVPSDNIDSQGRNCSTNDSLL
TAAR1 antag = human TAAR1 antagonism | CHO RD-HGA16 TAAR1, Fluo-8 calcium fluorescence, antagonist | Q96RJ0 | AID 624466 | inhibition, % at 3 µM | 360,000 compounds, 1.5% hits;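 active = inhibition above a per-plate cutoff, the mean inhibition of test compounds on that plate plus 3 SD, cut at about 49% in these data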
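System: RD-HGA16 CHO cells with stable hTAAR1 and Gα16 | Probe or stimulus: EC80 β-phenethylamine stimulus | Dosing: 3 µM, single point | Times: Dye loading 75 min at 37 °C, then 30 min room temperature | Measured by: Fluo-8 calcium-sensitive fluorescence | Read-out basis: % inhibition of agonist calcium response | Replicates: n of 1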
TAAR1 ag confirm = confirmation of human TAAR1 agonists; shares compounds with TAAR1 ag; 2,400 compounds, 82% hits; activation, % at 3 µM; CHO RD-HGA16 TAAR1, Fluo-8 calcium fluorescence; scaled: DMSO 0%, maximal phenethylamine 100%;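 active = activation above a cutoff set at the run's mean compound activation plus 3 SD, cut at about 39% in these data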
Ga16 ag counter = nonselective agonist in parental cells, TAAR1 agonist counter-screen | shares compounds with TAAR1 ag | activation, % at 3 µM | AID 651787 | 2,400 compounds, 50% hits | CHO-Ga16 parental, Fluo-8 calcium fluorescence; normalized to maximal ATP response, DMSO zero;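 active = activation above the run cutoff, the mean activation over all tested wells plus 3 SD, cut at about 12% in these data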
TAAR1 desensitize = human TAAR1 agonist that also desensitizes the receptor; shares compounds with TAAR1 ag; inhibition, % at 3 µM; CHO RD-HGA16 hTAAR1, Fluo-8 calcium, beta-PEA response inhibition; 2,400 compounds, 46% hits;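 active = inhibition above the run cutoff, the mean inhibition of all test compounds plus 3 SD, cut at about 49% in these data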;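 note: beta-PEA stimulus applied at its EC80; loss of beta-PEA calcium signal after compound pretreatment read as receptor desensitization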
Ga16 nonsel ant = nonselective Ga16 antagonism, counter-screen. shares compounds with TAAR1 ag. CHO-Ga16 ATP-induced calcium, Fluo-8 fluorescence. inhibition, % at 3 µM. 2,400 compounds, 39% hits. AID 651952;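 active = inhibition above the plate's mean compound inhibition plus 3 SD, computed per plate, cut at about 22% in these data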
Large screens that a line does not name were inactive (follow-up assays come after a bar, where shown).

N#Cc1c(-c2ccccc2)nc(SCC(=O)Nc2ccccc2)[nH]c1=O	none
Cc1ccc(S(=O)(=O)N/N=C/c2ccc(OC3CSC3)cc2)cc1	MC4R barr agon 9.5, TAAR1 ag 91.3, TAAR1 antag 93.1 | TAAR1 ag confirm 98.0 | Ga16 ag counter 56.2 | TAAR1 desensitize 96.7 | Ga16 nonsel ant 71.2
CC(C)c1c(C(=O)N/N=C/c2ccoc2)nnn1-c1nonc1N	TAAR1 ag 65 | TAAR1 ag confirm inactive | Ga16 ag counter 32 | TAAR1 desensitize inactive | Ga16 nonsel ant inactive
CCCCNc1nc(-c2ccccc2)nc(-n2ccnc2)n1	none
CCNC(=S)Nc1ccc2c(c1)c(=O)n(C)n2-c1ccc(C(C)(C)C)cc1	none (no result: Beta2AR agonist)
CCOc1ccc(/C=N/NC(=O)c2nnn(-c3nonc3N)c2-c2ccc(OCC)cc2)cc1	TAAR1 ag 66.3 | TAAR1 ag confirm 57.4 | Ga16 ag counter 26.0 | TAAR1 desensitize inactive | Ga16 nonsel ant inactive
COc1ccc(CC(N)c2csc(NC(=O)Nc3ccccc3C(C)(C)C)n2)cc1 (configuration not stated)	none (no result: Beta2AR agonist)
O=C(C(=O)N1CCc2ccccc2C1)c1cn(CC(=O)N2CCCC2)c2ccccc12	TAAR1 ag 50 | TAAR1 ag confirm 50 | Ga16 ag counter inactive | TAAR1 desensitize inactive | Ga16 nonsel ant inactive
O=C(Nc1cccc(S(=O)(=O)N2CCOCC2)c1)C1COc2ccccc2O1 (configuration not stated)	none
Cc1cccc(CCN(C(=O)c2csnn2)C(C(=O)NC2CCCC2)c2ccco2)c1 (configuration not stated)	none
CC(C)Cc1ccc(C(C)NC(=O)c2ccc(=O)[nH]c2)cc1 (configuration not stated)	TAAR1 ag 91 | TAAR1 ag confirm 94 | Ga16 ag counter 49 | TAAR1 desensitize 49 | Ga16 nonsel ant 38
COc1cccc(-c2sc3ccc(OC)cc3c2C#CC2(O)CCCCC2)c1	none
CCC1(c2ccc(F)cc2)NC(=O)N(CC(=O)c2cc(C)n(C3CC3)c2C)C1=O (configuration not stated)	TAAR1 ag 103.4, TAAR1 antag 58.1 | TAAR1 ag confirm 97.7 | Ga16 ag counter 50.8 | TAAR1 desensitize 52.2 | Ga16 nonsel ant 32.5
O=C(NC1CCCc2ccccc21)c1ccccc1 (configuration not stated)	none
COc1cccc(OC)c1C(=O)NCc1ccco1	none (no result: Beta2AR agonist)
CCc1ccc(Nc2nnc(SCC(=O)Nc3ccc(C(=O)O)cc3)s2)cc1	none
COc1ccc(S(=O)(=O)n2nc(OC(=O)c3cccs3)cc2N)cc1	TAAR1 ag 53 | TAAR1 ag confirm inactive | Ga16 ag counter inactive | TAAR1 desensitize inactive | Ga16 nonsel ant inactive
Clc1ccc(-c2ccc(C=Nc3ccc(N4CCOCC4)cc3)o2)cc1	TAAR1 ag 54.0 | TAAR1 ag confirm inactive | Ga16 ag counter 15.0 | TAAR1 desensitize inactive | Ga16 nonsel ant inactive
CCCCc1ccc(NC(=O)C2CCN(S(C)(=O)=O)CC2)cc1	TAAR1 ag 57.4 | TAAR1 ag confirm inactive | Ga16 ag counter inactive | TAAR1 desensitize inactive | Ga16 nonsel ant inactive
CCOC(=O)C1(NC(=O)C2(N3C(=O)c4ccccc4C3=O)CCCC2)CCCC1	none
CS(=O)(=O)Nc1ccccc1C(=O)NCCSc1ccccc1	none
NNCCc1ccccc1	TAAR1 ag 75.4 | TAAR1 ag confirm 93.8 | Ga16 ag counter inactive | TAAR1 desensitize 76.3 | Ga16 nonsel ant inactive
COc1cc2[nH]c(C(=O)N3CCc4ccccc4C3)cc2c(OC)c1OC	TAAR1 ag 44.1 | TAAR1 ag confirm 71.9 | Ga16 ag counter inactive | TAAR1 desensitize inactive | Ga16 nonsel ant inactive
CC(C)c1c(C(=O)N/N=C/c2ccsc2)nnn1-c1nonc1N	TAAR1 ag 105 | TAAR1 ag confirm 124 | Ga16 ag counter 82 | TAAR1 desensitize inactive | Ga16 nonsel ant inactive
COC(=O)C1=C(C)N(Cc2cccc(C(F)(F)F)c2)C(=NCC2CC2)NC1c1ccccc1C(F)(F)F (configuration not stated)	none (no result: MC4R barr agon, MC4R antag cAMP, m5-HT2A agonist, Beta2AR agonist)
O=C1[C@H](c2ccccc2)[C@@H](c2ccncc2)N1c1ccncc1	none (no result: MC4R barr agon, MC4R antag cAMP, m5-HT2A agonist, Beta2AR agonist)
CCOC(=O)C1=CCN(S(=O)(=O)c2ccc(Br)cc2)C1c1cccc(Cl)c1 (configuration not stated)	none (no result: MC4R barr agon, MC4R antag cAMP, m5-HT2A agonist, Beta2AR agonist)
CC(C)C[C@H]1CN(CCCC[C@H]2CNC(=O)C(=O)N2CCc2ccc(O)cc2)C(=O)C(=O)N1CCC1CCCCC1	none (no result: MC4R barr agon, MC4R antag cAMP, Beta2AR agonist)
BrC(=C\c1ccccc1)/C=N/Nc1ccc2nncn2n1	TAAR1 ag 67 | TAAR1 ag confirm 44 | Ga16 ag counter 37 | TAAR1 desensitize inactive | Ga16 nonsel ant inactive
COc1ccc(C2C(C(C)=O)=C(C)N=c3s/c(=C\c4ccco4)c(=O)n32)c(OC)c1 (configuration not stated)	none
O=S(=O)(NC1CCCC1)c1ccc(S(=O)(=O)NC2CCCC2)cc1	TAAR1 ag 57 | TAAR1 ag confirm 45 | Ga16 ag counter 24 | TAAR1 desensitize inactive | Ga16 nonsel ant 32
CC(=O)c1ccc(Nc2nc(C(N)C3CCCCC3)cs2)cc1 (configuration not stated)	none (no result: Beta2AR agonist)
COC(=O)[C@]12CCCCC=C1N(Cc1ccc3c(c1)OCO3)C(=O)[C@H](CC(=O)NCc1cccc3ccccc13)C2	none (no result: MC4R barr agon, MC4R antag cAMP, Beta2AR agonist)
CC(C)c1ccc(/C=N/NC(=O)c2nnn(-c3nonc3N)c2CN2CCOCC2)cc1	TAAR1 ag 61 | TAAR1 ag confirm 90 | Ga16 ag counter 54 | TAAR1 desensitize inactive | Ga16 nonsel ant inactive
O=C(O)C1C2C=CC(O2)C1C(=O)NC1CCCc2ccccc21 (configuration not stated)	TAAR1 ag 55.1 | TAAR1 ag confirm 48.8 | Ga16 ag counter inactive | TAAR1 desensitize inactive | Ga16 nonsel ant inactive
Cc1ccc(-n2nnc3c(=O)n(Cc4cc(C)ccc4C)cnc32)cc1	TAAR1 ag 43, TAAR1 antag 95 | TAAR1 ag confirm 71 | Ga16 ag counter 35 | TAAR1 desensitize 87 | Ga16 nonsel ant 53
O=C1Nc2ccccc2C(=O)C1(Cl)Cc1ccccc1 (configuration not stated)	TAAR1 ag 47.1 | TAAR1 ag confirm inactive | Ga16 ag counter inactive | TAAR1 desensitize inactive | Ga16 nonsel ant inactive
Cc1ccc(CCNC(=O)c2coc3nc4ccccc4nc23)cc1	TAAR1 ag 70.1 | TAAR1 ag confirm inactive | Ga16 ag counter inactive | TAAR1 desensitize inactive | Ga16 nonsel ant 23.1
